Data reported in ChEMBL document CHEMBL4732241, “Synthesis of artemisinin-piperazine-furan ether hybrids and evaluation of in vitro cytotoxic activity” (Eur J Med Chem, 2021).

Tests used:
SMMC-7721 [1] = assay: Cytotoxicity against human SMMC-7721 cells assessed as cell viability after 24 hrs by MTT assay; format: functional, cell-based; conditions: SMMC-7721, 24 h
Method in brief: (§1)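 Cells pre-cultured 24 h at 37 C, then exposed for 24 h to compounds at […], with drug-free and DMSO solvent controls. MTT read-out: formazan dissolved in DMSO, absorbance at 568 nm. Inhibition rate taken relative to the negative control. IC50 from triplicate measurements.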

L02 = assay: Cytotoxicity against human L02 cells assessed as cell viability after 24 hrs by MTT assay; format: functional, cell-based; conditions: L02, 24 h; method in brief: as §1
SMMC-7721 [2] = assay: Induction of apoptosis in human SMMC-7721 cells assessed as late apoptotic cells at 0.1 ug/ml after 48 hrs annexin V-[…]/PI by flow cytometry (reference value: 2.42 to 3%); format: functional; conditions: dose 0.1 µg/ml
SMMC-7721 [3] = assay: Induction of apoptosis in human SMMC-7721 cells assessed as viable cells at 100 ug/ml after 48 hrs annexin V-[…]/PI by flow cytometry (reference value: 93.54 to 94.31%); format: functional; conditions: read-out: Activity
SMMC-7721 [4] = assay: Induction of apoptosis in human SMMC-7721 cells assessed as early apoptotic cells at 100 ug/ml after 48 hrs annexin V-[…]/PI by flow cytometry (reference value: 3.3 to 3.16%); format: functional; conditions: dose 100 µg/ml
SMMC-7721 [5] = assay: Induction of apoptosis in human SMMC-7721 cells assessed as late apoptotic cells at 10 ug/ml after 48 hrs annexin V-[…]/PI by flow cytometry (reference value: 2.42 to 3%); format: functional; conditions: dose 10 µg/ml
Huh-7 = assay: Cytotoxicity against human HUH-7 cells assessed as cell viability after 48 hrs by MTT assay; format: functional, cell-based; conditions: Huh-7, 48 h
Method in brief: (§2)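 Cells pre-cultured 24 h at 37 C, then given fresh medium with compound at […] alongside drug-free and DMSO solvent controls. Incubated 48 h at 37 C, then MTT (2 mg/mL in PBS) added for 4 h. Formazan dissolved in DMSO and A568 read. Inhibition rate taken relative to the negative control. IC50 from triplicate measurements.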

CCD-18Co = assay: Cytotoxicity against human CCD-18C0 cells assessed as cell viability after 48 hrs by MTT assay; format: functional, cell-based; method in brief: as §2
SMMC-7721 [6] = assay: Induction of apoptosis in human SMMC-7721 cells assessed as necrotic cells at 10 ug/ml after 48 hrs annexin V-[…]/PI by flow cytometry (reference value: 0.15 to 0.29%); format: functional; conditions: dose 10 µg/ml
SMMC-7721 [7] = assay: Induction of apoptosis in human SMMC-7721 cells assessed as necrotic cells at 0.1 ug/ml after 48 hrs annexin V-[…]/PI by flow cytometry (reference value: 0.15 to 0.29%); format: functional; conditions: dose 0.1 µg/ml
HCT-116 = assay: Cytotoxicity against human HCT-116 cells assessed as cell viability after 48 hrs by MTT assay; format: functional, cell-based; conditions: HCT-116, 48 h; method in brief: as §2
MHCC97H = assay: Cytotoxicity against human MHCC97H cells assessed as cell viability after 48 hrs by MTT assay; format: functional, cell-based; method in brief: as §2
MCF-10A = assay: Cytotoxicity against human MCF-10A cells assessed as cell viability after 48 hrs by MTT assay; format: cell-based; method in brief: as §2
SMMC-7721 [8] = assay: Induction of apoptosis in human SMMC-7721 cells assessed as necrotic cells at 100 ug/ml after 48 hrs annexin V-[…]/PI by flow cytometry (reference value: 0.15 to 0.29%); format: functional; conditions: dose 100 µg/ml
SMMC-7721 [9] = assay: Induction of apoptosis in human SMMC-7721 cells assessed as viable cells at 10 ug/ml after 48 hrs annexin V-[…]/PI by flow cytometry (reference value: 93.54 to 94.31%); format: functional; conditions: read-out: Activity
MCF7 = assay: Cytotoxicity against human MCF7 cells assessed as cell viability after 48 hrs by MTT assay; format: functional, cell-based; conditions: MCF7, 48 h; method in brief: as §2
SMMC-7721 [10] = assay: Cytotoxicity against human SMMC-7721 cells assessed as cell viability after 48 hrs in presence of 100 umol/L FeSO4 by MTT assay; format: functional, cell-based; conditions: SMMC-7721, 48 h
SMMC-7721 [11] = assay: Induction of apoptosis in human SMMC-7721 cells assessed as late apoptotic cells at 100 ug/ml after 48 hrs annexin V-[…]/PI by flow cytometry (reference value: 2.42 to 3%); format: functional; conditions: dose 100 µg/ml
SMMC-7721 [12] = assay: Induction of apoptosis in human SMMC-7721 cells assessed as early apoptotic cells at 10 ug/ml after 48 hrs annexin V-[…]/PI by flow cytometry (reference value: 3.3 to 3.16%); format: functional; conditions: dose 10 µg/ml
SMMC-7721 [13] = assay: Induction of apoptosis in human SMMC-7721 cells assessed as early apoptotic cells at 0.1 ug/ml after 48 hrs annexin V-[…]/PI by flow cytometry (reference value: 3.3 to 3.16%); format: functional; conditions: dose 0.1 µg/ml
SMMC-7721 [14] = assay: Induction of apoptosis in human SMMC-7721 cells assessed as viable cells at 0.1 ug/ml after 48 hrs annexin V-[…]/PI by flow cytometry (reference value: 93.54 to 94.31%); format: functional; conditions: read-out: Activity
[15] = Cytotoxicity against human HCCLM3 cells assessed as cell viability after 48 hrs by MTT assay; format: functional, cell-based; conditions: HCCLM3, 48 h; method in brief: as §2
SMMC-7721 [16] = assay: Cytotoxicity against human SMMC-7721 cells assessed as cell viability after 48 hrs by MTT assay; format: functional, cell-based; conditions: SMMC-7721, 48 h; method in brief: as §2

CC[C@]1(O)C[C@H]2CN(CCc3c([nH]c4ccccc34)[C@@](C(=O)OC)(c3cc4c(cc3OC)N(C=O)[C@H]3[C@@](O)(C(=O)OC)[C@H](OC(C)=O)[C@]5(CC)C=CCN6CC[C@]43[C@@H]65)C2)C1 [VINCRISTINE]
IC50 (SMMC-7721 [1]): 270 nM
IC50 (L02): 300 nM

C[C@H]1[C@H](N2CCN(C3=C(Cl)C(=O)OC3O[C@H]3CC4CCC3(C)C4(C)C)CC2)O[C@@H]2O[C@@]3(C)CC[C@H]4[C@H](C)CC[C@@H]1[C@@]24OO3 (stereo partly drawn)
IC50 (SMMC-7721 [1]): 570 nM
IC50 (L02): 460 nM

CCOC1OC(=O)C(Br)=C1N1CCN([C@@H]2O[C@@H]3O[C@@]4(C)CC[C@H]5[C@H](C)CC[C@@H]([C@H]2C)[C@@]35OO4)CC1 (stereo partly drawn)
IC50 (SMMC-7721 [1]): 430 nM
IC50 (L02): 500 nM

COC1OC(=O)C(Cl)=C1N1CCN([C@@H]2O[C@@H]3O[C@@]4(C)CC[C@H]5[C@H](C)CC[C@@H]([C@H]2C)[C@@]35OO4)CC1 (stereo partly drawn)
Activity (SMMC-7721 [2]): 3.21%
viability at 100 µg/mL (SMMC-7721 [3]): 60.3%
Activity (SMMC-7721 [4]): 20.35%
Activity (SMMC-7721 [5]): 6.06%
IC50 (Huh-7): 160 nM
IC50 (CCD-18Co): 100 nM
Activity (SMMC-7721 [6]): 0.49%
Activity (SMMC-7721 [7]): 0.14%
IC50 (HCT-116): 100 nM
IC50 (MHCC97H): 100 nM
IC50 (MCF-10A): 220 nM
Activity (SMMC-7721 [8]): 0.73%
viability at 10 µg/mL (SMMC-7721 [9]): 82.1%
IC50 (SMMC-7721 [1]): 260 nM
IC50 (MCF7): 80 nM
IC50 (SMMC-7721 [10]): 100 nM
Activity (SMMC-7721 [11]): 14.42%
Activity (SMMC-7721 [12]): 8.77%
Activity (SMMC-7721 [13]): 4.26%
viability at 0.1 µg/mL (SMMC-7721 [14]): 88.6%
IC50 (L02): 320 nM
IC50 [15]: 100 nM
IC50 (SMMC-7721 [16]): 110 nM

CC(C)[C@H]1CC[C@H](C)C[C@@H]1O[C@H]1OC(=O)C(Cl)=C1N1CCN([C@@H]2O[C@@H]3O[C@@]4(C)CC[C@H]5[C@H](C)CC[C@@H]([C@H]2C)[C@@]35OO4)CC1
IC50 (SMMC-7721 [1]): 520 nM
IC50 (L02): 640 nM

C[C@H]1[C@H](N2CCN(C3=C(Br)C(=O)O[C@@H]3O[C@H]3CC4CCC3(C)C4(C)C)CC2)O[C@@H]2O[C@@]3(C)CC[C@H]4[C@H](C)CC[C@@H]1[C@@]24OO3
IC50 (SMMC-7721 [1]): 480 nM
IC50 (L02): 480 nM

CC(C)[C@H]1CC[C@H](C)C[C@@H]1O[C@H]1OC(=O)C(Br)=C1N1CCN([C@@H]2O[C@@H]3O[C@@]4(C)CC[C@H]5[C@H](C)CC[C@@H]([C@H]2C)[C@@]35OO4)CC1
IC50 (SMMC-7721 [1]): 390 nM
IC50 (L02): 360 nM

COC1OC(=O)C(Br)=C1N1CCN([C@@H]2O[C@@H]3O[C@@]4(C)CC[C@H]5[C@H](C)CC[C@@H]([C@H]2C)[C@@]35OO4)CC1 (stereo partly drawn)
IC50 (SMMC-7721 [1]): 290 nM
IC50 (L02): 260 nM

C[C@H]1[C@H](O)O[C@@H]2O[C@@]3(C)CC[C@H]4[C@H](C)CC[C@@H]1[C@@]24OO3
IC50 (SMMC-7721 [1]): > 700 nM
IC50 (L02): 220 nM

C[C@@H]1CC[C@H]2[C@@H](C)C(=O)O[C@@H]3O[C@@]4(C)CC[C@@H]1[C@]32OO4 [ARTEMISININ]
IC50 (SMMC-7721 [1]): 630 nM
IC50 (L02): 430 nM

CCOC1OC(=O)C(Cl)=C1N1CCN([C@@H]2O[C@@H]3O[C@@]4(C)CC[C@H]5[C@H](C)CC[C@@H]([C@H]2C)[C@@]35OO4)CC1 (stereo partly drawn)
IC50 (SMMC-7721 [1]): 560 nM
IC50 (L02): > 700 nM
